In ChEMBL document CHEMBL2321657, “In vitro efficiency of 9-(N-cinnamoylbutyl)aminoacridines against blood- and liver-stage malaria parasites” (Bioorg Med Chem Lett, 2013):

Experiments:
[1] = test system: Plasmodium falciparum; assay: Antiplasmodial activity against ring stage of CQ-resistant Plasmodium falciparum W2 after 48 hrs by flow cytometric analysis; assay type: functional, organism-based; conditions: W2, 48 h
[2] = test system: Huh-7; assay: Cytotoxicity against human HuH7 cells up to 5 uM after 48 hrs by cell confluence analysis; assay type: cell-based; conditions: huh-7, 48 h
[3] = test system: Plasmodium berghei; assay: Antiplasmodial activity against liver stage of Plasmodium berghei expressing GFP-Luc infected in HuH7 cells incubated at 1 hr prior to infection followed by compound replenisment at 24 hrs post-infection measured after 48 hrs by Alamar blue assay; assay type: functional, organism-based; conditions: Huh-7, in the assay text read “luciferase bioluminescence assay” for “Alamar blue assay”
In short: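 Huh7 human hepatoma cells infected with firefly luciferase-expressing P. berghei sporozoites in the presence of compound. Liver-stage infection load read as bioluminescence of cell lysates 48 h after infection. Primaquine included as the liver-stage reference.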

[4] = test system: Plasmodium berghei; assay: Ratio of primaquine IC50 to compound IC50 for liver stage of Plasmodium berghei; assay type: functional

`O=C(/C=C/c1ccccc1)NCCCCNc1c2ccccc2nc2ccccc12` was tested, and the IC50 [1] was 892 nM.

`Cc1ccc(/C=C/C(=O)NCCCCNc2c3ccccc3nc3ccccc23)cc1` was tested, and the IC50 [1] was 225 nM.

With `CC(C)c1ccc(/C=C/C(=O)NCCCCNc2c3ccccc3nc3ccccc23)cc1` the IC50 [1] was 126 nM.

With `COc1ccc(/C=C/C(=O)NCCCCNc2c3ccccc3nc3ccccc23)cc1` the Activity [2] was “Non-toxic”, the IC50 [3] was 3200 nM and the IC50 [1] was 138 nM. For the same compound, the “Ratio IC50” value [4] was 3.

`O=C(/C=C/c1cccc(F)c1)NCCCCNc1c2ccccc2nc2ccccc12` gave an IC50 [1] of 345 nM.

`O=C(/C=C/c1ccc(F)cc1)NCCCCNc1c2ccccc2nc2ccccc12` was tested, and the Activity [2] was “Non-toxic” and the IC50 [1] was 145 nM.

`O=C(/C=C/c1cccc([N+](=O)[O-])c1)NCCCCNc1c2ccccc2nc2ccccc12` gave an IC50 [1] of 142 nM.

For `CCN(CC)CCCC(C)Nc1ccnc2cc(Cl)ccc12` (stereo not drawn) [CHLOROQUINE], the IC50 [3] was > 15000 nM.

`COc1cc(NC(C)CCCN)c2ncccc2c1` (stereo not drawn) [PRIMAQUINE] was tested, and the IC50 [3] was 8000 nM.
